Measurements as given in ChEMBL document CHEMBL2203068, “Antibacterial butenolides from the Korean tunicate Pseudodistoma antinboja” (2012).
≈ marks a conversion by molar mass, not a printed value. Calls of active or inactive are those of the source. No cut-off for these calls is given here.

Columns and labels:
[1] = tested on: Staphylococcus epidermidis; test: Antimicrobial activity against Staphylococcus epidermidis ATCC 12228 incubated for 24 hrs by microtiter broth dilution method; assay type: functional
Method in brief: (§1)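 Two-fold serial dilutions of compounds in DMSO were added to Mueller Hinton broth in 96-well microtiter plates (final 0.64% DMSO). Wells were inoculated with overnight bacterial culture at 5 × 10⁵ cfu/mL and incubated at 37 °C for 24 h. The MIC was the lowest concentration with no visible growth.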

Bacillus subtilis = test: Antimicrobial activity against Bacillus subtilis ATCC 6633 incubated for 24 hrs by microtiter broth dilution method; assay type: functional; method in brief: as §1
Staphylococcus aureus [2] = test: Antimicrobial activity against Staphylococcus aureus ATCC 6538 incubated for 24 hrs by microtiter broth dilution method; assay type: functional; method in brief: as §1
Kocuria rhizophila = test: Antimicrobial activity against Kocuria rhizophila ATCC 9341 incubated for 24 hrs by microtiter broth dilution method; assay type: functional; method in brief: as §1
Escherichia coli = test: Antimicrobial activity against Escherichia coli ATCC 11775 incubated for 24 hrs by microtiter broth dilution method; assay type: functional, organism-based; method in brief: as §1
Staphylococcus aureus [3] = test: Antimicrobial activity against methicillin-sensitive Staphylococcus aureus CCARM 0204 incubated for 24 hrs by microtiter broth dilution method; assay type: functional; details: CCARM 0204, 24 h
Method in brief: (§2)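 Two-fold serial dilutions of compound in DMSO were made in Mueller Hinton broth in 96-well microtiter plates, with 0.64% DMSO final. Each well was inoculated with an overnight bacterial culture at 5 × 10⁵ cfu/mL and incubated at 37 °C for 24 h. MIC was the lowest concentration showing no visible growth.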

Staphylococcus aureus [4] = test: Antimicrobial activity against methicillin-sensitive Staphylococcus aureus CCARM 0027 incubated for 24 hrs by microtiter broth dilution method; assay type: functional; details: CCARM 0027, 24 h; method in brief: as §2
Staphylococcus aureus [5] = test: Antimicrobial activity against methicillin-sensitive Staphylococcus aureus CCARM 0205 incubated for 24 hrs by microtiter broth dilution method; assay type: functional; details: CCARM 0205, 24 h; method in brief: as §2
Staphylococcus aureus [6] = test: Antimicrobial activity against methicillin-resistant Staphylococcus aureus CCARM 3090 incubated for 24 hrs by microtiter broth dilution method; assay type: functional; details: CCARM 3090, 24 h; method in brief: as §2
Klebsiella pneumoniae = test: Antimicrobial activity against Klebsiella pneumoniae ATCC 4352 incubated for 24 hrs by microtiter broth dilution method; assay type: functional, organism-based; method in brief: as §1
Staphylococcus aureus [7] = test: Antimicrobial activity against methicillin-resistant Staphylococcus aureus CCARM 3635 incubated for 24 hrs by microtiter broth dilution method; assay type: functional; details: CCARM 3635, 24 h; method in brief: as §2
Staphylococcus aureus [8] = test: Antimicrobial activity against methicillin-sensitive Staphylococcus aureus CCARM 3640 incubated for 24 hrs by microtiter broth dilution method; assay type: functional; details: CCARM 3640, 24 h; method in brief: as §2
Salmonella typhimurium = test: Antimicrobial activity against Salmonella typhimurium ATCC 14028 incubated for 24 hrs by microtiter broth dilution method; assay type: functional, organism-based; details: Salmonella enterica subsp. enterica serovar Typhimurium; method in brief: as §1
Staphylococcus aureus [9] = test: Antimicrobial activity against methicillin-resistant Staphylococcus aureus CCARM 3089 incubated for 24 hrs by microtiter broth dilution method; assay type: functional; details: CCARM 3089, 24 h; method in brief: as §2
Staphylococcus aureus [10] = test: Antimicrobial activity against methicillin-resistant Staphylococcus aureus CCARM 3634 incubated for 24 hrs by microtiter broth dilution method; assay type: functional; details: CCARM 3634, 24 h; method in brief: as §2

Row | Molecule | MIC [1] [µg/mL] | MIC (Bacillus subtilis) [µg/mL] | MIC (Staphylococcus aureus [2]) [µg/mL] | MIC (Kocuria rhizophila) [µg/mL] | MIC (Escherichia coli) | MIC (Staphylococcus aureus [3]) [µg/mL] | MIC ([1]; ATCC 12228, 24 h) [µg/mL] | MIC (Bacillus subtilis; ATCC 6633, 24 h) [µg/mL] | MIC (Staphylococcus aureus [4]) [µg/mL] | MIC (Staphylococcus aureus [2]; ATCC 6538, 24 h) [µg/mL] | MIC (Staphylococcus aureus [5]) [µg/mL] | MIC (Staphylococcus aureus [6]) [µg/mL] | MIC (Klebsiella pneumoniae) | MIC (Staphylococcus aureus [7]) [µg/mL] | MIC (Staphylococcus aureus [8]) [µg/mL] | MIC (Salmonella typhimurium) | MIC (Staphylococcus aureus [9]) [µg/mL] | MIC (Staphylococcus aureus [10]) [µg/mL] | MIC (Kocuria rhizophila; ATCC 9341, 24 h) [µg/mL]
1 | GENTAMICIN | < 0.02 | 0.05 | < 0.02 | 1.6 | – | – | – | – | – | – | – | – | – | – | – | – | – | – | –
2 | O=C1O/C(=C\c2ccc(O)c(Br)c2)C(c2cc(Br)c(O)c(Br)c2)=C1C(=O)c1cc(Br)c(O)c(Br)c1 [CADIOLIDE D] | – | – | – | – | inactive | 0.5 (≈ 0.629 µM) | 0.8 (≈ 1.01 µM) | 6.3 (≈ 7.93 µM) | 0.5 (≈ 0.629 µM) | 6.3 (≈ 7.93 µM) | 0.25 (≈ 0.315 µM) | 0.25 (≈ 0.315 µM) | inactive | 0.25 (≈ 0.315 µM) | 0.25 (≈ 0.315 µM) | inactive | 0.5 (≈ 0.629 µM) | 1 (≈ 1.26 µM) | 1.6 (≈ 2.01 µM)
3 | CC12C[C@@]34C=CC(=O)[C@@](C)(CCC(=O)Nc5c(O)ccc(C(=O)O)c5O)C3[C@H](CC1C4)O2 (some centres not stated) [PLATENSIMYCIN] | – | – | – | – | – | 4 (≈ 9.06 µM) | – | – | 4 (≈ 9.06 µM) | – | 4 (≈ 9.06 µM) | 8 (≈ 18.1 µM) | – | 8 (≈ 18.1 µM) | 8 (≈ 18.1 µM) | – | 8 (≈ 18.1 µM) | 8 (≈ 18.1 µM) | –
4 | O=C1O/C(=C\c2cc(Br)c(O)c(Br)c2)C(c2cc(Br)c(O)c(Br)c2)=C1C(=O)c1cc(Br)c(O)c(Br)c1 [CADIOLIDE B] | – | – | – | – | inactive | 1 (≈ 1.14 µM) | 3.1 (≈ 3.55 µM) | 3.1 (≈ 3.55 µM) | 2 (≈ 2.29 µM) | 3.1 (≈ 3.55 µM) | 2 (≈ 2.29 µM) | 1 (≈ 1.14 µM) | inactive | 0.5 (≈ 0.572 µM) | 1 (≈ 1.14 µM) | inactive | 1 (≈ 1.14 µM) | 1 (≈ 1.14 µM) | 3.1 (≈ 3.55 µM)
5 | O=C1C=C(c2ccc(O)c(Br)c2)/C(=C/c2cc(Br)c(O)c(Br)c2)O1 [RUBROLIDE J] | – | – | – | – | inactive | 2 (≈ 3.87 µM) | 0.8 (≈ 1.55 µM) | 1.6 (≈ 3.09 µM) | 2 (≈ 3.87 µM) | 3.1 (≈ 6 µM) | 1 (≈ 1.93 µM) | 2 (≈ 3.87 µM) | inactive | 2 (≈ 3.87 µM) | 2 (≈ 3.87 µM) | inactive | 4 (≈ 7.74 µM) | 2 (≈ 3.87 µM) | 6.3 (≈ 12.2 µM)
6 | O=C1O/C(=C\c2ccc(O)c(Br)c2)C(c2ccc(O)c(Br)c2)=C1C(=O)c1cc(Br)c(O)c(Br)c1 [CADIOLIDE C] | – | – | – | – | inactive | 0.25 (≈ 0.349 µM) | 0.4 (≈ 0.559 µM) | 3.1 (≈ 4.33 µM) | 0.5 (≈ 0.698 µM) | 0.4 (≈ 0.559 µM) | 0.25 (≈ 0.349 µM) | 0.25 (≈ 0.349 µM) | inactive | < 0.13 | < 0.13 | inactive | 0.5 (≈ 0.698 µM) | 0.5 (≈ 0.698 µM) | 0.2 (≈ 0.279 µM)
